By Ki is commonly meant the dissociation constant of the complex between target and ligand, obtained from inhibition or displacement. In general, logP refers to the decadic logarithm of the partition coefficient of the neutral form, usually between octanol and water. The term bioavailability denotes dose-corrected exposure relative to a reference, in per cent.

Data on 10 compounds can be found in ChEMBL document CHEMBL1131061, “Design and synthesis of a series of potent and orally bioavailable noncovalent thrombin inhibitors that utilize nonbasic groups in the P1 position” (J Med Chem, 1998).

Data set [1] concerns the target Plasma kallikrein (Homo sapiens, UniProt P03952). Briefly: Binding affinity was evaluated on serine protease plasma kallikrein. The data set is classed as cell-free.
Data set [2] concerns the target T1, Chymotrypsinogen A (Bos taurus, UniProt P00766). Briefly: Binding affinity was evaluated on serine protease Chymotrypsinogen. The data set is classed as single protein.
Data set [3] addresses Tissue-type plasminogen activator (Homo sapiens, UniProt P00750). Description: Binding affinity was evaluated on serine protease TPA.
For data set [4], the species on record is Rattus norvegicus. Description: The final concentration in plasma of rat carotid artery FeCl3 induced thrombosis model. The data set is classed as ADME, organism-based. A digest of the protocol:
(§1)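 Rat carotid artery FeCl₃-induced thrombosis model. Compound in saline vehicle infused iv at 10 μg/kg/min for 120 min before the FeCl₃ insult. Plasma drug concentration measured. Saline vehicle controls run alongside.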

The target in data set [5] is Plasminogen (Homo sapiens, UniProt P00747). Briefly: Binding affinity was evaluated on serine protease plasmin.
Chain of Plasminogen (P00747 97-580 limits assumed): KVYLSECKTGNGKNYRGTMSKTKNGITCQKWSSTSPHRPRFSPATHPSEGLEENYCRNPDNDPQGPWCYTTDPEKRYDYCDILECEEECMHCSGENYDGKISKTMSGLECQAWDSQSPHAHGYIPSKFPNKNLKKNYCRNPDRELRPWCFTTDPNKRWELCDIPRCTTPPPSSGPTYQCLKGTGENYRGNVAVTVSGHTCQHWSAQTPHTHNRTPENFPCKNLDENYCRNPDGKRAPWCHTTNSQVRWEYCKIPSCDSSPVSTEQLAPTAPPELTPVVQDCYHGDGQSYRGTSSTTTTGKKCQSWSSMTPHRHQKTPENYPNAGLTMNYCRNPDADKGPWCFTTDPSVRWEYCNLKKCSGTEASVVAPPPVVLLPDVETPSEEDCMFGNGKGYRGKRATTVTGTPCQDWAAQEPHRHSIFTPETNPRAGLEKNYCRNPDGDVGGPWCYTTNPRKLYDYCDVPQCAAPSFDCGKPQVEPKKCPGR
Chain of Plasminogen (P00747 581-810 limits assumed): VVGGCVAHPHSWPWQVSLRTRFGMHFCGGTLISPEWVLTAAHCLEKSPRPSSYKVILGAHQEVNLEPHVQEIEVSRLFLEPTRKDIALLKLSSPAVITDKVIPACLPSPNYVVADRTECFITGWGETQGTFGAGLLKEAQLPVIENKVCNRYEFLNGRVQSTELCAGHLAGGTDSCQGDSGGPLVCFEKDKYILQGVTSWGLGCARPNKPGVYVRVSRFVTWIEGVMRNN
In data set [6] the target is Prothrombin (Homo sapiens, UniProt P00734). Description: Binding affinity was evaluated on serine protease thrombin.
Data set [7] concerns the target T2, Serine protease 1 (Homo sapiens, UniProt P07477). Briefly: Binding affinity was evaluated on serine protease trypsin.
Data set [8] is described as follows: Partition coefficient (logP). The note with it: octanol/water. The data set is classed as physicochemical. In outline:
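Log P determined experimentally by standard octanol/water partitioning.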

Data set [9] can be described thus: Oral bioavailability in rats when dosed in a suspension of 1% methocel. The class given is ADME, organism-based. The note with it: rat, in vivo. A digest of the protocol:
(§2)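 Fasted animals (24 h without food). Oral dose by gavage as a 1% methocel suspension. Intravenous dose given by indwelling jugular vein cannula in rat and by peripheral venipuncture in dog and cynomolgus monkey, in saline or 20% PEG 200. iv/po doses in mg/kg: rat 2/10, 5/20 or 5/12; dog 2/5 or 1/5; monkey 1/5. F (%) is the mean of at least three determinations.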

Data set [10] can be described thus: The 2(APTT) value is defined as the concentration of compound in plasma required to double the activated partial thromboplastin time in human. The class given is functional. A digest of the protocol:
(§3)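 2 × APTT is the inhibitor concentration in plasma required to double the activated partial thromboplastin time.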

Data set [11] is described as follows: Oral bioavailability in rat when dosed in a suspension of 1% methocel. The class given is ADME, organism-based. Conditions: in vivo. A digest of the protocol:
as §2

The nature of data set [12]: Oral bioavailability in cynomolgus monkey (dose 5 mg/kg). The class given is ADME, organism-based, Macaca fascicularis. The note with it: in vivo. In outline:
as §2

Data set [13] can be described thus: Oral bioavailability in cynomolgus monkey (dosed in a suspension of 1% methocel). Conditions: in vivo. The class given is ADME, organism-based, Macaca fascicularis. A digest of the protocol:
as §2

Data set [14] is filed under the species Rattus norvegicus. Briefly: (§4) % Free drug present in rat plasma. The data set is classed as functional.
The species entered for data set [15] is Rattus norvegicus. Briefly: Concentration of compound in plasma required to double the activated partial thromboplastin time in rat measured as 2(APTT) value. The class given is functional, cell-free. In outline:
as §3

A short description of data set [16]: The concentration in plasma. The class given is ADME, cell-free. In outline: as §1
The species named for data set [17] is Homo sapiens. Description: % Free drug present in human plasma. The class given is ADME, organism-based.
The species named for data set [18] is Homo sapiens. Description: Concentration of compound in plasma required to double the activated partial thromboplastin time in human measured as 2(APTT) value. The data set is classed as functional, cell-free. A digest of the protocol:
as §3

Data set [19] is described as follows: Oral bioavailability in dog (dosed in a suspension of 1% methocel). The class given is ADME, organism-based, Canis lupus familiaris. Conditions: in vivo. In outline: as §2
The species named for data set [20] is Rattus norvegicus. The data set is described as §4. The data set is classed as ADME, organism-based.
In data set [21] the target is T2, Serine protease 1. Briefly: Selectivity was evaluated as the binding affinity between thrombin versus trypsin.
Data set [22] addresses T1, Chymotrypsinogen A. Briefly: Selectivity was evaluated as the binding affinity between thrombin versus Chymotrypsinogen.

Some results are limits rather than exact numbers.

Chain of Tissue-type plasminogen activator (P00750 whole entry): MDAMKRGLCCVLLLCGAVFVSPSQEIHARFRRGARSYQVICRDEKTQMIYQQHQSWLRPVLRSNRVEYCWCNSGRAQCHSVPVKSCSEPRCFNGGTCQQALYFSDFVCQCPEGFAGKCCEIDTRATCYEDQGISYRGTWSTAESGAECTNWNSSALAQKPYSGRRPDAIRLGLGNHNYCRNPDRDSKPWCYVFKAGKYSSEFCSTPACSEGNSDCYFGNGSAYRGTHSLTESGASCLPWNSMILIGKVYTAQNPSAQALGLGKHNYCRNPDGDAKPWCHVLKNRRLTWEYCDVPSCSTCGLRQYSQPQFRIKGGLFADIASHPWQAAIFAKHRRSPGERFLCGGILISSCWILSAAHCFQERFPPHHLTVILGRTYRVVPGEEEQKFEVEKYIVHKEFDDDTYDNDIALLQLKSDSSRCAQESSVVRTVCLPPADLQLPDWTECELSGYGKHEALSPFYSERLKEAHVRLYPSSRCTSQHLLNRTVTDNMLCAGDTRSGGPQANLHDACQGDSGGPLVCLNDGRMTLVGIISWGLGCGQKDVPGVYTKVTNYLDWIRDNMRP
T2 sequence (P07477 whole entry): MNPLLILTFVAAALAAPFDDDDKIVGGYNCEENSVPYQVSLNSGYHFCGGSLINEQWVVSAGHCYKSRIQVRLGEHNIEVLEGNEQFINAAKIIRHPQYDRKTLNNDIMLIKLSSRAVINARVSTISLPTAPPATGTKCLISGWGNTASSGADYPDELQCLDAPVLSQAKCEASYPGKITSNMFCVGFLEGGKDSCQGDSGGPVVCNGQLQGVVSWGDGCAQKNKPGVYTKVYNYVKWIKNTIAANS
Chain of Plasma kallikrein (P03952 20-390 limits assumed): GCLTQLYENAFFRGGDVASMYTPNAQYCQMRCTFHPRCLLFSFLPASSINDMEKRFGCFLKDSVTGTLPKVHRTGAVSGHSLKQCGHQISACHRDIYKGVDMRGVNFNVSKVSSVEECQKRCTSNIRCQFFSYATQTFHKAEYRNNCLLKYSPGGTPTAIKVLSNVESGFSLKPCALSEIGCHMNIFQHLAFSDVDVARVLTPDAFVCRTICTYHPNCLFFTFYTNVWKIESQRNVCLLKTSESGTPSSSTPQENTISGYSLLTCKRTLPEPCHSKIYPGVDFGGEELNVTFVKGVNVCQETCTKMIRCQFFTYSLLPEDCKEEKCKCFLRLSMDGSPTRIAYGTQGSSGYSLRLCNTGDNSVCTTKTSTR
Chain of Plasma kallikrein (P03952 391-638 limits assumed): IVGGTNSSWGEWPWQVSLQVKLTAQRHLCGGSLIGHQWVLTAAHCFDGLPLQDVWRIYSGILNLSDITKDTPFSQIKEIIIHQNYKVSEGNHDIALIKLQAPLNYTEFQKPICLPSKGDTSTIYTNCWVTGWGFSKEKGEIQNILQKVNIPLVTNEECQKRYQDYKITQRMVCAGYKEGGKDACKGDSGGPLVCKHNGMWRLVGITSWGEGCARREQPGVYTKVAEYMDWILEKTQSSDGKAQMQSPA

On to `CCN(CC)C(=O)CN[C@@H](C(=O)N1CCC[C@H]1C(=O)NCc1cc(Cl)ccc1Cl)C1CCCCC1`, for which the Ki in data set [1] is 399 µM; in data set [2], 174 µM; in data set [3], 29 µM; in [5] it was 244 µM; in data set [6], 0.00031 µM; in [7], 27 µM. In data set [4], this compound had a concentration of 245 nM. Further, the logP in data set [8] was 2.67. Besides, the bioavailability in data set [9] amounted to 10%.

Regarding `CC1CNc2c(cccc2S(=O)(=O)N[C@@H](CCCNC(=N)N)C(=O)N2CCC(C)C[C@@H]2C(=O)O)C1` (single isomer, unassigned) [ARGATROBAN], in data set [10], the “2*APTT” value came to 0.28 µM.

For `CCNC(=O)COc1ccc(Cl)cc1CNC(=O)[C@@H]1CCCN1C(=O)[C@H](N)C1CCCCC1`, the bioavailability is 10% in [11], 63% in data set [12], 63% in data set [13] and 40% in [19]. Moreover, the Ki is 71 µM in data set [2] and 23 µM in [7]. In addition, the Free in data set [14] was found to be 14%; in [17], 15%. Moreover, the logP in [8] amounted to 2.07. Also, the Concentration in [15] turned out to be 0.38 µM; in data set [18] it was 0.41 µM. This compound also returned a concentration in data set [16] of 794 nM.

The compound `N[C@@H](C(=O)N1CCC[C@H]1C(=O)NCc1cc(Cl)ccc1Cl)C1CCCCC1` yielded a bioavailability in data set [11] of 23%. Besides, the Ki in data set [1] was 586 µM; in data set [2], 49 µM; in data set [3], 19 µM; in data set [5], 691 µM; in data set [6], 0.005 µM; in data set [7], 29 µM. Also, the Free in [20] came out at 9%; in data set [17], 4%. This compound also returned a concentration in [4] of 329 nM. Also, the logP in data set [8] was 2.63. The same compound came in with a Concentration in data set [18] of 0.95 µM.

As for `NC(C(=O)N1CCC[C@H]1C(=O)NCc1cc(Cl)ccc1Cl)C(c1ccccc1)c1ccccc1` (stereo partly specified), the logP in data set [8] was > 3.1. The Ki in data set [21] was 7 µM; in data set [22], > 50 µM. Further, in data set [19], the bioavailability was 45%.

Compound `N[C@@H](C(=O)N1CCC[C@H]1C(=O)NCc1cc(Cl)ccc1O)C1CCCCC1` had a Ki in [6] of 0.0025 µM.

For `N[C@@H](C(=O)N1CCC[C@H]1C(=O)NCc1cc(Cl)ccc1OCC(=O)NC1CC1)C1CCCCC1`, the bioavailability in data set [11] came out at 20%; in [12], 34%; in data set [13], 34%. For the same compound, the Ki in data set [1] stood at 79 µM; in data set [2] it was 67 µM; in data set [3], 36 µM; in data set [5], 113 µM; in data set [7], 18 µM. In addition, the Free is listed as 11% in data set [14] and 12% in data set [17]. In [8], this compound displayed a logP of 2.04. The Concentration was found to be 0.42 µM in data set [15] and 0.35 µM in data set [18].

Compound `CCN(CC)C(=O)CN[C@@H](C(=O)N1CCC[C@H]1C(=O)NCc1ccccc1Cl)C1CCCCC1` gave a Ki in data set [6] of 0.02 µM.

In the case of `CCOC(=O)COc1ccc(Cl)cc1CNC(=O)[C@@H]1CCCN1C(=O)[C@H](N)C1CCCCC1`, the affinity in data set [6] corresponds to a Ki of 0.00045 µM.

For `NC(=O)COc1ccc(Cl)cc1CNC(=O)[C@@H]1CCCN1C(=O)[C@H](N)C1CCCCC1`, the Ki in [1] stood at 816 µM; in data set [2], 131 µM; in [3], 11 µM; in [5] it was 152 µM; in [6], 0.0005 µM; in data set [7] it was 9 µM. Further, the values for the Free in [20] and in data set [17] were 7% and 26%, respectively. The same compound yielded a concentration in data set [4] of 726 nM. This compound also registered a logP in data set [8] of 1.96. The figures for the Concentration in data set [15] and in data set [18] were 0.31 µM and 0.25 µM, respectively.
